Source: ChEMBL document CHEMBL4725388, “Characterization of Aminobenzylphenols as Protein Disulfide Isomerase Inhibitors in Glioblastoma Cell Lines” (J Med Chem, 2020)

Legend:
[1] = biological target: Protein disulfide-isomerase (Homo sapiens, UniProt P07237); test: Inhibition of recombinant human wild-type N-terminal His-tagged PDIA1 expressed in Escherichia coli strain BL21(DE3) using bovine insulin as substrate preincubated for 1 hr followed by substrate addition
Summary of the method: (§1)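 IC50 from dose-response curves; PDI reductase assay for enzyme, MTT in U-87 MG cells for cytotoxicity; mean ± SD of at least three independent experiments.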

U-87 MG = test: Cytotoxicity against human U-87 MG cells assessed as growth inhibition measured after 72 hrs by MTT assay; assay type: functional, cell-based, U-87MG ATCC; summary of the method: as §1

Sequence of Protein disulfide-isomerase (P07237 whole entry): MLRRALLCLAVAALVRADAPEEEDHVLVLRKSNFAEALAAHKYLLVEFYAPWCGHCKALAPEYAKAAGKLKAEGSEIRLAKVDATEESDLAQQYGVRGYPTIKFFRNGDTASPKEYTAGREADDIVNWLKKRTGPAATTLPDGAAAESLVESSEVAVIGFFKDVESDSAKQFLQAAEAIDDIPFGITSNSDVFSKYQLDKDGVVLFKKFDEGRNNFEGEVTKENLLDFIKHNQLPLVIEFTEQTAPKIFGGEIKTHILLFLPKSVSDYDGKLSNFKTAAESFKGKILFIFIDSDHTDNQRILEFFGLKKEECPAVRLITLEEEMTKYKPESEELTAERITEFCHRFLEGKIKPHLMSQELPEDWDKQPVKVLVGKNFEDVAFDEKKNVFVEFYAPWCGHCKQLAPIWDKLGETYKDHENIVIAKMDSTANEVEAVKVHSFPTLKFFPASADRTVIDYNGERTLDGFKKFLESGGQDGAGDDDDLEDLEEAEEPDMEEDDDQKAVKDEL

| IC50 [1] | Structure (SMILES) | IC50 (U-87 MG) |
| --- | --- | --- |
| 710 nM | Oc1ccc2[nH]ncc2c1C(c1ccc(C(F)(F)F)cc1)N1CCCCC1 (centres undefined) | – |
| 370 nM | Oc1cccc(C(Nc2ccccn2)c2ccc3cccnc3c2O)c1Cl (centres undefined) | > 10000 nM |
| 9020 nM | COc1cccc(C(Nc2ncccn2)c2cc3c(cc2O)OCO3)c1O (centres undefined) | > 10000 nM |
| 290 nM | Oc1c(C(c2ccc(F)cc2)N2CCCCC2)ccc2c1OCCO2 (centres undefined) | – |
| 560 nM | Oc1c(C(c2ccc(F)cc2)N2CCCCC2)ccc2ccoc12 (centres undefined) | – |
| 830 nM | Oc1ccc2[nH]ncc2c1C(c1ccc(-c2cncnc2)cc1)N1CCCCC1 (centres undefined) | – |
| 390 nM | COc1ccccc1NC(c1ccccc1)c1ccc2cccnc2c1O (centres undefined) | > 10000 nM |
| < 200 nM | CN(C)c1ccc(C(c2cc3c(cc2O)OCO3)N2CCCC2)cc1 (centres undefined) | > 30000 nM |
| > 40000 nM | Cc1ccnc(NC(c2ccccc2C)c2ccc3cccnc3c2O)c1 (centres undefined) | > 10000 nM |
| 360 nM | COc1ccc(C(c2cc3c(cc2O)OCO3)N2CCCC2)c(OC)c1 (centres undefined) | > 30000 nM |
| > 40000 nM | CNC(=O)NC(c1cc(OC)c(OC)c(OC)c1)c1cc2c(cc1O)OCO2 (centres undefined) | > 10000 nM |
| > 10000 nM | Oc1c(C(c2ccc(F)cc2)N2CCCCC2)ccc2c1CCC2 (centres undefined) | – |
| 500 nM | Oc1c(C(Nc2ccccn2)c2ccccc2Cl)ccc2cccnc12 (centres undefined) | 9400 nM |
| < 200 nM | Oc1cc2c(cc1C(c1ccc(F)cc1)N1CCCC1)OCO2 (centres undefined) | > 30000 nM |
| 140 nM | Cc1ccnc(NC(c2ccc(F)cc2)c2ccc3cccnc3c2O)c1 (centres undefined) | > 10000 nM |
| 1650 nM | COc1cccc(C(c2cc3c(cc2O)OCO3)N2CCCC2)c1O (centres undefined) | > 10000 nM |
| 190 nM | Cc1cc(C)c(C(Nc2ccccn2)c2ccc3cccnc3c2O)c(C)c1 (centres undefined) | 10000 nM |
| 660 nM | Oc1c(C(c2ccc(F)cc2)N2CCCCC2)ccc2nccnc12 (centres undefined) | – |
| 880 nM | Cc1ccnc(NC(c2ccccc2F)c2ccc3cccnc3c2O)c1 (centres undefined) | 13100 nM |
| 4860 nM | Oc1c(C(c2ccc(F)cc2)N2CCCCC2)ccc2cncnc12 (centres undefined) | – |
| 1270 nM | CN(C)c1ccc(C(c2cc3c(cc2O)OCO3)N2CCCCC2)cc1 (centres undefined) | 24700 nM |
| 730 nM | Cc1ccc(C)c(C(Nc2ccccn2)c2ccc3cccnc3c2O)c1 (centres undefined) | 13800 nM |
| 620 nM | Cc1ccnc(NC(c2ccc(OCc3ccccc3)cc2)c2ccc3cccnc3c2O)c1 (centres undefined) | 9300 nM |
| > 40000 nM | Cc1ccnc(NC(c2ccc3cccnc3c2O)c2c(F)cccc2Cl)c1 (centres undefined) | 20600 nM |

| IC50 [1] | Structure (SMILES) | IC50 (U-87 MG) |
| --- | --- | --- |
| 2590 nM | COc1ccc(C(c2cc3c(cc2O)OCO3)N2CCCCC2)c(OC)c1 (centres undefined) | > 30000 nM |
| 270 nM | Oc1cc2c(cc1C(c1ccc(F)cc1)N1CCCCC1)OCO2 (centres undefined) | > 30000 nM |
| 12700 nM | Oc1cc2c(cc1C(Nc1ncccn1)c1ccc(F)cc1)OCO2 (centres undefined) | > 10000 nM |
| 170 nM | CCc1ccc(C(Nc2ccccn2)c2ccc3cccnc3c2O)cc1 (centres undefined) | 9300 nM |
| 530 nM | Cc1ccnc(NC(c2ccc([N+](=O)[O-])cc2)c2ccc3cccnc3c2O)c1 (centres undefined) | 3400 nM |
| > 40000 nM | CNC(=O)NC(c1ccc2c(c1)OCO2)c1cc2c(cc1O)OCO2 (centres undefined) | > 10000 nM |
| 510 nM | COc1cccc(C(c2cc3c(cc2O)OC(F)(F)O3)N2CCOCC2)c1OC (centres undefined) | – |
| > 100000 nM | Oc1cc2c(cc1C(c1ccc(F)cc1)N1CCCCC1)CCCC2 (centres undefined) | – |
| 2200 nM | COc1cc(C(Nc2ncccn2)c2cc3c(cc2O)OCO3)cc(OC)c1O (centres undefined) | > 10000 nM |
| < 200 nM | Cc1ccnc(NC(c2ccccc2)c2ccc3cccnc3c2O)c1 (centres undefined) | > 10000 nM |
| 230 nM | Oc1cc2c(cc1C(c1ccc(F)cc1)N1CCOCC1)OCO2 (centres undefined) | > 30000 nM |
| 1230 nM | CC(=O)c1cc2ccc(C(c3ccc(F)cc3)N3CCCCC3)c(O)c2o1 (centres undefined) | – |
| 180 nM | COc1cc(C(c2cc3c(cc2O)OCO3)N2CCCC2)cc(OC)c1OC (centres undefined) | 24200 nM |
| 72 nM | Oc1cc2c(cc1C(Nc1ccccn1)c1ccc3c(c1)OCO3)OCO2 (centres undefined) | > 10000 nM |
| 300 nM | Oc1c(C(c2ccc(C(F)(F)F)cc2)N2CCCCC2)ccc2ccoc12 (centres undefined) | – |
| 92 nM | Oc1cc2c(cc1C(c1ccc(Cl)cc1)N1CCOCC1)OCO2 (centres undefined) | > 30000 nM |
| > 30000 nM | CNC(=O)NC(c1ccc(F)cc1)c1cc2c(cc1O)OCO2 (centres undefined) | > 10000 nM |
| < 200 nM | Oc1c(C(c2ccc3c(c2)OC(F)(F)O3)N2CCCCC2)ccc2ccoc12 (centres undefined) | – |
| > 30000 nM | CN(C)c1cccc(C(c2ccc(F)cc2)N2CCCCC2)c1O (centres undefined) | – |
| 1070 nM | Oc1cc(F)ccc1C(c1ccc2ccoc2c1O)N1CCCCC1 (centres undefined) | – |
| 520 nM | O=[N+]([O-])c1ccc(C(c2c(O)ccc3[nH]ncc23)N2CCCCC2)cc1 (centres undefined) | – |
| 150 nM | COc1ccc(C(Nc2cc(C)ccn2)c2ccc3cccnc3c2O)cc1O (centres undefined) | > 10000 nM |
| 610 nM | Oc1c(C(c2ccc(F)cc2)N2CCCCC2)ccc2cnccc12 (centres undefined) | – |
| 150 nM | O=[N+]([O-])c1ccc(NC(c2ccccc2)c2ccc3cccnc3c2O)cc1 (centres undefined) | > 10000 nM |

| IC50 [1] | Structure (SMILES) | IC50 (U-87 MG) |
| --- | --- | --- |
| 1480 nM | O=C(O)c1ccccc1NC(c1ccccc1)c1ccc2cccnc2c1O (centres undefined) | > 10000 nM |
| 26500 nM | Cc1ccnc(NC(c2ccc(C(F)(F)F)cc2)c2ccc3cccnc3c2O)c1 (centres undefined) | 2100 nM |
| > 40000 nM | NC(=O)NC(c1ccc(O)cc1)c1cc2c(cc1O)OCO2 (centres undefined) | > 10000 nM |
| 2860 nM | COc1cccc(C(Nc2ccccn2)c2ccc3cccnc3c2O)c1 (centres undefined) | 11900 nM |
| 410 nM | Oc1c(C(c2ccc3c(c2)CCC3)N2CCCCC2)ccc2ccoc12 (centres undefined) | – |
| 170 nM | COc1cc(C(Nc2ccccn2)c2cc3c(cc2O)OCO3)cc(OC)c1O (centres undefined) | > 10000 nM |
| 1180 nM | Oc1cc2c(cc1C(Nc1ncccn1)c1ccc3c(c1)OCO3)OCO2 (centres undefined) | > 10000 nM |
| 900 nM | COc1cccc(C(c2cc3c(cc2O)OCO3)N2CCOCC2)c1O (centres undefined) | > 10000 nM |
| 980 nM | COc1cc(OC)c(C(c2cc3c(cc2O)OCO3)N2CCOCC2)c(OC)c1 (centres undefined) | 13600 nM |
| < 200 nM | CCOC(=O)c1ccccc1NC(c1ccccc1)c1ccc2cccnc2c1O (centres undefined) | > 10000 nM |
| 350 nM | Oc1ccc2[nH]ncc2c1C(c1ccc(F)cc1)N1CCCCC1 (centres undefined) | – |
| 330 nM | COc1ccccc1C(c1cc2c(cc1O)OCO2)N1CCOCC1 (centres undefined) | 27700 nM |
| > 40000 nM | Cc1ccnc(NC(c2cc(C)ccc2C)c2ccc3cccnc3c2O)c1 (centres undefined) | > 10000 nM |
| < 200 nM | Oc1cc2c(cc1C(c1ccc3c(c1)OCO3)N1CCOCC1)OCO2 (centres undefined) | > 30000 nM |
| > 100000 nM | Oc1ccc2scnc2c1C(c1ccc(F)cc1)N1CCCCC1 (centres undefined) | – |
| 700 nM | COc1cc(C(c2cc3c(cc2O)OCO3)N2CCCCC2)cc(OC)c1OC (centres undefined) | > 10000 nM |
| 230 nM | COc1cc(C(c2cc3c(cc2O)OCO3)N2CCOCC2)ccc1O (centres undefined) | 27100 nM |
| > 40000 nM | Cc1ccnc(NC(c2ccc3cccnc3c2O)c2c(Cl)cccc2Cl)c1 (centres undefined) | 7200 nM |
| 470 nM | Oc1c(C(Nc2ccccn2)c2ccccc2F)ccc2cccnc12 (centres undefined) | > 10000 nM |
| 350 nM | Cc1ccnc(NC(c2cccc(F)c2)c2ccc3cccnc3c2O)c1 (centres undefined) | 9200 nM |
| 350 nM | Oc1cc2c(cc1C(c1ccc3c(c1)OCO3)N1CCCCC1)OCO2 (centres undefined) | > 10000 nM |
| 300 nM | O=C(O)c1ccc(NC(c2ccccc2)c2ccc3cccnc3c2O)cc1 (centres undefined) | > 10000 nM |
| 640 nM | COc1cc(C(c2cc3c(cc2O)OCO3)N2CCOCC2)cc(OC)c1OC (centres undefined) | > 10000 nM |
| 340 nM | Oc1ccccc1C(c1cc2c(cc1O)OCO2)N1CCOCC1 (centres undefined) | > 30000 nM |

| IC50 [1] | Structure (SMILES) | IC50 (U-87 MG) |
| --- | --- | --- |
| 620 nM | COc1ccc(C(c2cc3c(cc2O)OCO3)n2ccnc2)cc1 (centres undefined) | > 10000 nM |
| 1810 nM | Oc1ccc2[nH]ccc2c1C(c1ccc(F)cc1)N1CCCCC1 (centres undefined) | – |
| 180 nM | COc1cc(C(Nc2ccc(C)cn2)c2ccc3cccnc3c2O)cc(OC)c1O (centres undefined) | 7400 nM |
| 880 nM | COc1ccc(C(c2cc3c(cc2O)OCO3)N2CCCCC2)cc1 (centres undefined) | 28300 nM |
| 1520 nM | COc1ccc(C(c2cc3c(cc2O)OCO3)N2CCCC2)cc1 (centres undefined) | 22600 nM |
| 340 nM | Oc1ccc2[nH]ncc2c1C(c1ccc(-c2nccs2)cc1)N1CCCCC1 (centres undefined) | – |
| 7010 nM | Oc1cc2c(cc1C(c1ccc(F)cc1)N1CCCCC1)NCC2 (centres undefined) | – |
| 1890 nM | Oc1c(C(Nc2ccccn2)c2c(Cl)cccc2Cl)ccc2cccnc12 (centres undefined) | 6900 nM |
| > 100000 nM | Oc1ccc2nccnc2c1C(c1ccc(F)cc1)N1CCCCC1 (centres undefined) | – |
| 670 nM | Oc1cc2c(cc1C(c1ccc(F)cc1)n1ccnc1)OCO2 (centres undefined) | > 10000 nM |
| 5390 nM | CCc1ccc(C(Nc2cc(C)ccn2)c2ccc3cccnc3c2O)cc1 (centres undefined) | 8900 nM |
| 1300 nM | COc1ccc(C(Nc2ncccn2)c2cc3c(cc2O)OCO3)cc1 (centres undefined) | > 10000 nM |
| 23 nM | Oc1cc2c(cc1C(c1ccc3c(c1)OCO3)N1CCCC1)OCO2 (centres undefined) | > 30000 nM |
| 960 nM | COc1ccc(C(c2cc3c(cc2O)OCO3)N2CCCCC2)cc1OC (centres undefined) | 24800 nM |
| 460 nM | Cc1ccc(C(Nc2ccccn2)c2ccc3cccnc3c2O)cc1 (centres undefined) | > 10000 nM |
| 130 nM | COc1ccc(C(c2cc3c(cc2O)OCO3)N2CCOCC2)cc1 (centres undefined) | > 10000 nM |
| 2830 nM | Oc1c(C(c2ccc(F)cc2)N2CCCCC2)ccc2c1OCO2 (centres undefined) | – |
| > 40000 nM | Cc1ccnc(NC(c2ccccc2Cl)c2ccc3cccnc3c2O)c1 (centres undefined) | 9900 nM |
| 570 nM | Oc1c(C(c2ccc(F)cc2)N2CCCCC2)ccc2scnc12 (centres undefined) | – |
| 10200 nM | Oc1ccc2ccncc2c1C(c1ccc(F)cc1)N1CCCCC1 (centres undefined) | – |
| 290 nM | Oc1ccc2[nH]ncc2c1C(c1ccc(-n2cccc2)cc1)N1CCCCC1 (centres undefined) | – |
| > 100000 nM | Oc1ccc2cnccc2c1C(c1ccc(F)cc1)N1CCCCC1 (centres undefined) | – |
| 670 nM | Oc1cc2c(cc1C(c1ccc(F)cc1)N1CCCCC1)OCCO2 (centres undefined) | – |
| > 30000 nM | Oc1ccc2ncccc2c1C(c1ccc(F)cc1)N1CCCCC1 (centres undefined) | – |

| Structure (SMILES) | IC50 [1] | IC50 (U-87 MG) |
| --- | --- | --- |
| Oc1ccc(C(c2cc3c(cc2O)OCO3)N2CCNCC2)cc1 (centres undefined) | 680 nM | > 30000 nM |
